Data as given in ChEMBL document CHEMBL5154945, “Discovery and Optimization of Pyrrolopyrimidine Derivatives as Selective Disruptors of the Perinucleolar Compartment, a Marker of Tumor Progression toward Metastasis” (J Med Chem, 2022).

How the values were obtained:
[1] = test system: RPMI-8226; experiment: Anticancer activity against human RPMI-8226 cells assessed as cell growth inhibition; type: functional, cell-based; settings: dose 1-100 µM, DDE = dose-dependent effect
[2] = test system: 786-0; experiment: Anticancer activity against human 786-0 cells assessed as cell growth inhibition; type: functional, cell-based; settings: dose 1-100 µM, DDE = dose-dependent effect
[3] = test system: OVCAR-8; experiment: Anticancer activity against human OVCAR-8 cells assessed as cell growth inhibition; type: functional, cell-based; settings: dose 1-100 µM, DDE = dose-dependent effect
[4] = test system: SR; experiment: Anticancer activity against human SR cells assessed as cell growth inhibition; type: functional, cell-based; settings: dose 1-100 µM, DDE = dose-dependent effect
[5] = test system: PC-3M; experiment: Cytotoxicity against human PC-3M cells expressing PTB/GFP fusion protein assessed as reduction in ATP level at 20 uM and measured after 24 to 48 hrs by ATPlite luminescence assay; type: toxicity, cell-based; settings: time 24-48 hrs
[6] = test system: SN12C; experiment: Anticancer activity against human SN12C cells assessed as cell growth inhibition; type: functional, cell-based; settings: dose 1-100 µM, DDE = dose-dependent effect
[7] = test system: OVCAR-5; experiment: Anticancer activity against human OVCAR-5 cells assessed as cell growth inhibition; type: functional, cell-based; settings: dose 1-100 µM, DDE = dose-dependent effect
[8] = test system: IGROV-1; experiment: Anticancer activity against human IGROV-1 cells assessed as cell growth inhibition; type: functional, cell-based; settings: dose 1-100 µM, DDE = dose-dependent effect
[9] = test system: T47D; experiment: Anticancer activity against human T47D cells assessed as cell growth inhibition; type: functional, cell-based; settings: dose 1-100 µM, DDE = dose-dependent effect
[10] = test system: LOX IMVI; experiment: Anticancer activity against human LOX IMVI cells assessed as cell growth inhibition; type: functional, cell-based; settings: dose 1-100 µM, DDE = dose-dependent effect
[11] = test system: SK-OV-3; experiment: Anticancer activity against human SK-OV-3 cells assessed as cell growth inhibition; type: functional, cell-based; settings: dose 1-100 µM, DDE = dose-dependent effect
[12] = test system: NCI-H522; experiment: Anticancer activity against human NCI-H522 cells assessed as cell growth inhibition; type: functional, cell-based; settings: dose 1-100 µM, DDE = dose-dependent effect
[13] = test system: CAKI-1; experiment: Anticancer activity against human CAKI-1 cells assessed as cell growth inhibition; type: functional, cell-based; settings: dose 1-100 µM, DDE = dose-dependent effect
[14] = test system: Malme-3M; experiment: Anticancer activity against human Malme-3M cells assessed as cell growth inhibition; type: functional, cell-based; settings: dose 1-100 µM, DDE = dose-dependent effect
[15] = test system: OVCAR-3; experiment: Anticancer activity against human OVCAR-3 cells assessed as cell growth inhibition; type: functional, cell-based; settings: dose 1-100 µM, DDE = dose-dependent effect
[16] = test system: HCT-15; experiment: Anticancer activity against human HCT-15 cells assessed as cell growth inhibition; type: functional, cell-based; settings: dose 1-100 µM, DDE = dose-dependent effect
[17] = test system: UACC-62; experiment: Anticancer activity against human UACC-62 cells assessed as cell growth inhibition; type: functional, cell-based; settings: dose 1-100 µM, DDE = dose-dependent effect
[18] = test system: Hs-578T; experiment: Anticancer activity against human Hs-578T cells assessed as cell growth inhibition; type: functional, cell-based; settings: dose 1-100 µM, DDE = dose-dependent effect
[19] = test system: SF-295; experiment: Anticancer activity against human SF-295 cells assessed as cell growth inhibition; type: functional, cell-based; settings: dose 1-100 µM, DDE = dose-dependent effect
[20] = test system: DU-145; experiment: Anticancer activity against human DU-145 cells assessed as cell growth inhibition; type: functional, cell-based; settings: dose 1-100 µM, DDE = dose-dependent effect
[21] = test system: MDA-MB-231; experiment: Anticancer activity against human MDA-MB-231 cells assessed as cell growth inhibition; type: functional, cell-based; settings: dose 1-100 µM, DDE = dose-dependent effect
[22] = test system: KM12; experiment: Anticancer activity against human KM12 cells assessed as cell growth inhibition; type: functional, cell-based; settings: dose 1-100 µM, DDE = dose-dependent effect
[23] = test system: M14; experiment: Anticancer activity against human M14 cells assessed as cell growth inhibition; type: functional, cell-based; settings: dose 1-100 µM, DDE = dose-dependent effect
[24] = test system: CCRF-CEM; experiment: Anticancer activity against human CCRF-CEM cells assessed as cell growth inhibition; type: functional, cell-based; settings: dose 1-100 µM, DDE = dose-dependent effect
[25] = test system: COLO 205; experiment: Anticancer activity against human COLO 205 cells assessed as cell growth inhibition; type: functional, cell-based; settings: dose 1-100 µM, DDE = dose-dependent effect
[26] = test system: SK-MEL-5; experiment: Anticancer activity against human SK-MEL-5 cells assessed as cell growth inhibition; type: functional, cell-based; settings: dose 1-100 µM, DDE = dose-dependent effect
[27] = test system: MDA-MB-468; experiment: Anticancer activity against human MDA-MB-468 cells assessed as cell growth inhibition; type: functional, cell-based; settings: dose 1-100 µM, DDE = dose-dependent effect
[28] = test system: K562; experiment: Anticancer activity against human K562 cells assessed as cell growth inhibition; type: functional, cell-based; settings: dose 1-100 µM, DDE = dose-dependent effect
[29] = test system: SF-268; experiment: Anticancer activity against human SF-268 cells assessed as cell growth inhibition; type: functional, cell-based; settings: dose 1-100 µM, DDE = dose-dependent effect
[30] = test system: SK-MEL-2; experiment: Anticancer activity against human SK-MEL-2 cells assessed as cell growth inhibition; type: functional, cell-based; settings: dose 1-100 µM, DDE = dose-dependent effect
[31] = test system: PC-3; experiment: Anticancer activity against human PC-3 cells assessed as cell growth inhibition; type: functional, cell-based; settings: dose 1-100 µM, DDE = dose-dependent effect
[32] = test system: MCF7; experiment: Anticancer activity against human MCF7 cells assessed as cell growth inhibition; type: functional, cell-based; settings: dose 1-100 µM, DDE = dose-dependent effect
[33] = test system: SW-620; experiment: Anticancer activity against human SW-620 cells assessed as cell growth inhibition; type: functional, cell-based; settings: dose 1-100 µM, DDE = dose-dependent effect
[34] = test system: NCI-H322M; experiment: Anticancer activity against human NCI-H322M cells assessed as cell growth inhibition; type: functional, cell-based; settings: dose 1-100 µM, DDE = dose-dependent effect
[35] = test system: UACC-257; experiment: Anticancer activity against human UACC-257 cells assessed as cell growth inhibition; type: functional, cell-based; settings: dose 1-100 µM, DDE = dose-dependent effect
[36] = test system: SNB-75; experiment: Anticancer activity against human SNB-75 cells assessed as cell growth inhibition; type: functional, cell-based; settings: dose 1-100 µM, DDE = dose-dependent effect
[37] = test system: EKVX; experiment: Anticancer activity against human EKVX cells assessed as cell growth inhibition; type: functional, cell-based; settings: dose 1-100 µM, DDE = dose-dependent effect
[38] = test system: A549; experiment: Anticancer activity against human A549 cells assessed as cell growth inhibition; type: functional, cell-based; settings: dose 1-100 µM, DDE = dose-dependent effect
[39] = test system: U-251; experiment: Anticancer activity against human U-251 cells assessed as cell growth inhibition; type: functional, cell-based; settings: dose 1-100 µM, DDE = dose-dependent effect
[40] = test system: RXF 393; experiment: Anticancer activity against human RXF 393 cells assessed as cell growth inhibition; type: functional, cell-based; settings: dose 1-100 µM, DDE = dose-dependent effect
[41] = test system: UO-31; experiment: Anticancer activity against human UO-31 cells assessed as cell growth inhibition; type: functional, cell-based; settings: dose 1-100 µM, DDE = dose-dependent effect
[42] = test system: SK-MEL-28; experiment: Anticancer activity against human SK-MEL-28 cells assessed as cell growth inhibition; type: functional, cell-based; settings: dose 1-100 µM, DDE = dose-dependent effect
[43] = test system: NCI/ADR-RES; experiment: Anticancer activity against human NCI/ADR-RES cells assessed as cell growth inhibition; type: functional, cell-based; settings: dose 1-100 µM, DDE = dose-dependent effect
[44] = test system: OVCAR-4; experiment: Anticancer activity against human OVCAR-4 cells assessed as cell growth inhibition; type: functional, cell-based; settings: dose 1-100 µM, DDE = dose-dependent effect
[45] = test system: A498; experiment: Anticancer activity against human A498 cells assessed as cell growth inhibition; type: functional, cell-based; settings: dose 1-100 µM, DDE = dose-dependent effect
[46] = test system: SF-539; experiment: Anticancer activity against human SF-539 cells assessed as cell growth inhibition; type: functional, cell-based; settings: dose 1-100 µM, DDE = dose-dependent effect
[47] = test system: HCT-116; experiment: Anticancer activity against human HCT-116 cells assessed as cell growth inhibition; type: functional, cell-based; settings: dose 1-100 µM, DDE = dose-dependent effect
[48] = test system: HL-60(TB); experiment: Anticancer activity against human HL-60(TB) cells assessed as cell growth inhibition; type: functional, cell-based; settings: dose 1-100 µM, DDE = dose-dependent effect
[49] = test system: HT-29; experiment: Anticancer activity against human HT-29 cells assessed as cell growth inhibition; type: functional, cell-based; settings: dose 1-100 µM, DDE = dose-dependent effect
[50] = test system: TK-10; experiment: Anticancer activity against human TK-10 cells assessed as cell growth inhibition; type: functional, cell-based; settings: dose 1-100 µM, DDE = dose-dependent effect
[51] = test system: NCI-H460; experiment: Anticancer activity against human NCI-H460 cells assessed as cell growth inhibition; type: functional, cell-based; settings: dose 1-100 µM, DDE = dose-dependent effect
[52] = test system: PC-3M; experiment: Antiproliferative activity against human PC-3M cells expressing PTB/GFP fusion protein assessed as cell growth inhibition at < 100 nM and measured every four hrs for 130 hrs by IncuCyte zoom live cell analysis; type: functional, cell-based; settings: DDE = dose-dependent effect
In short: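 PC3M cells stably expressing GFP-PTB, grown in DMEM with 10% FBS and 1% penicillin/streptomycin, seeded at 1.25×10^4 cells/ml in 384-well plates and left overnight at 37 °C, 5% CO2. Compound added in DMEM to give 11 final concentrations from 10 nM to 20 μM. Brightfield images were taken every 4 h for about 130 h and scored as percent confluence.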

[53] = test system: NCI-H226; experiment: Anticancer activity against human NCI-H226 cells assessed as cell growth inhibition; type: functional, cell-based; settings: dose 1-100 µM, DDE = dose-dependent effect
[54] = test system: ACHN; experiment: Anticancer activity against human ACHN cells assessed as cell growth inhibition; type: functional, cell-based; settings: dose 1-100 µM, DDE = dose-dependent effect
[55] = test system: HOP-62; experiment: Anticancer activity against human HOP-62 cells assessed as cell growth inhibition; type: functional, cell-based; settings: dose 1-100 µM, DDE = dose-dependent effect
[56] = test system: BT-549; experiment: Anticancer activity against human BT-549 cells assessed as cell growth inhibition; type: functional, cell-based; settings: dose 1-100 µM, DDE = dose-dependent effect
[57] = test system: PC-3M; experiment: Antiproliferative activity against human PC-3M cells expressing PTB/GFP fusion protein assessed as reduction of nucleolar volume at 1 to 30 uM measured after 24 hrs by Nucleolar-id Green Detection based confocal microscopic analysis; type: functional, cell-based; settings: dose 1-30 µM, DDE = dose-dependent effect
In short: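 PC-3M cells grown in RPMI 1640 with 10% FBS and penicillin/streptomycin, trypsinized at 70% confluence, and seeded at 2×10^5 cells/mL overnight at 37 °C, 5% CO₂. Medium replaced with compound or 1% DMSO for 24 h. Nucleoli stained with Nucleolar-ID Green and nuclei with Hoechst 33342, then imaged by confocal microscopy. Bright green objects in three images per condition normalized to nuclei count; vehicle set to 100.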

[58] = test system: MDA-MB-435; experiment: Anticancer activity against human MDA-MB-435 cells assessed as cell growth inhibition; type: functional, cell-based; settings: dose 1-100 µM, DDE = dose-dependent effect
[59] = test system: MOLT-4; experiment: Anticancer activity against human MOLT-4 cells assessed as cell growth inhibition; type: functional, cell-based; settings: dose 1-100 µM, DDE = dose-dependent effect
[60] = test system: HCC 2998; experiment: Anticancer activity against human HCC 2998 cells assessed as cell growth inhibition; type: functional, cell-based; settings: dose 1-100 µM, DDE = dose-dependent effect
[61] = test system: NCI-H23; experiment: Anticancer activity against human NCI-H23 cells assessed as cell growth inhibition; type: functional, cell-based; settings: dose 1-100 µM, DDE = dose-dependent effect
[62] = test system: SNB-19; experiment: Anticancer activity against human SNB-19 cells assessed as cell growth inhibition; type: functional, cell-based; settings: dose 1-100 µM, DDE = dose-dependent effect

Measured: Activity

N=c1c2c(-c3ccccc3)c(-c3ccccc3)n(Cc3ccccc3)c2ncn1CCCO
Toxic: [5]
active: [1] Dde | [2] Dde | [3] Dde | [4] Dde | [6] Dde | [7] Dde | [8] Dde | [9] Dde | [10] Dde | [11] Dde | [12] Dde | [13] Dde | [14] Dde | [15] Dde | [16] Dde | [17] Dde | [18] Dde | [19] Dde | [20] Dde | [21] Dde | [22] Dde | [23] Dde | [24] Dde | [25] Dde | [26] Dde | [27] Dde | [28] Dde | [29] Dde | [30] Dde | [31] Dde | [32] Dde | [33] Dde | [34] Dde | [35] Dde | [36] Dde | [37] Dde | [38] Dde | [39] Dde | [40] Dde | [41] Dde | [42] Dde | [43] Dde | [44] Dde | [45] Dde | [46] Dde | [47] Dde | [48] Dde | [49] Dde | [50] Dde | [51] Dde | [52] Dde | [53] Dde | [54] Dde | [55] Dde | [56] Dde | [57] Dde | [58] Dde | [59] Dde | [60] Dde | [61] Dde | [62] Dde
